Results: publication PMC4919474 (EBioMedicine, 2016)

Test system: Drosophila S3 cells
Experiment: qHTS of OA-induced lipid droplet storage in S3 cells
Type: cell-based
Settings: Drosophila melanogaster
Summary of the method: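 Drosophila S3 cells in medium with 5% FCS receive library compounds at […] (46 μM to 3 nM, 1:5 steps). Droplets are induced with 400 μM oleic acid on fatty-acid-free BSA. After 18 h, cells are fixed and stained with BODIPY 493/503 (lipid) and CellTracker Red CMTPX (cell count), then read by 488 nm laser scanning. Lipid signal is normalised to cell number; dose-response curves are fitted.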

Question: How did the EC50 turn out when `CCC/C=C/C/C=C/C=C/C=N/NN=O` [TriacsinC] was run?
Answer: 90 nM
